What was measured:
PC-3 = experiment: Cytotoxicity against human PC3 cells after 72 hrs by MTT assay; type: functional, cell-based; conditions: PC-3, 72 h
In short: (§1)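 Cells allowed to attach as monolayers, then exposed to compounds at various concentrations in culture medium for 72 h; controls got deionized water (compound stock solvent). MTT added ([…]) for 3 h, supernatant removed, cells dissolved in DMSO, absorbance at 570 nm. CC50 = concentration reducing MTT signal 50% versus untreated controls.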

HeLa = experiment: Cytotoxicity against human HeLa cells after 72 hrs by MTT assay; type: functional, cell-based; in short: as §1
A549 = experiment: Cytotoxicity against human A549 cells after 72 hrs by MTT assay; type: functional, cell-based; conditions: A549, 72 h; in short: as §1
CNE = experiment: Cytotoxicity against human CNE cells after 72 hrs by MTT assay; type: functional, cell-based; in short: as §1
[1] = Cytotoxicity against human Bel7404 cells after 72 hrs by MTT assay; type: functional, cell-based; conditions: BEL-7404, 72 h; in short: as §1
KB = experiment: Cytotoxicity against human KB cells after 72 hrs by MTT assay; type: functional, cell-based; in short: as §1
[2] = Inhibition of alpha glucosidase
In short: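 α-Glucosidase (25 µL at 0.2 U/mL) with p-nitrophenyl-α-D-glucopyranoside (25 µL of 23.2 mM), sample at various concentrations, in 67 mM phosphate buffer pH 6.8. Reaction stopped with 1 M Na2CO3; p-nitrophenol release read at 405 nm. Blanks lacked enzyme; negative control had buffer instead of sample; acarbose as positive control. Percent inhibition from corrected ODs; IC50 calculated from this.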

For O=C(/C=C/c1ccc(O)cc1)OC/C=C/c1ccccc1, the IC50 (PC-3) was 143 µM, the IC50 (HeLa) was 160 µM and the IC50 (A549) was 120 µM. The IC50 (CNE) was 162 µM, the IC50 [1] was over 100 µg/mL and the IC50 (KB) was over 100 µg/mL. For the same compound, the IC50 [2] was 65 µM.

With O=C(/C=C/c1ccc(O)c(O)c1)OC/C=C/c1ccccc1 the IC50 (PC-3) was 123 µM, the IC50 (HeLa) was 171 µM and the IC50 (A549) was 71 µM. It also gave an IC50 (CNE) of 214 µM, an IC50 [1] of 91 µM and an IC50 (KB) of 54 µM. For the same compound, the IC50 [2] was 97 µM.

COc1ccc(/C=C/COC(=O)/C=C/c2cc(OC)c(OC)c(OC)c2)cc1OC gave an IC50 (PC-3) of 80 µM, an IC50 (HeLa) of 64 µM and an IC50 (A549) of 172 µM. The IC50 (CNE) was over 100 µg/mL, the IC50 [1] was 212 µM and the IC50 (KB) was over 100 µg/mL.

Compound COc1ccc(/C=C/COC(=O)/C=C/c2ccc([N+](=O)[O-])cc2)cc1OC has an IC50 (PC-3) of 212 µM, an IC50 (HeLa) of over 100 µg/mL and an IC50 (A549) of over 100 µg/mL. For the same compound, the IC50 (CNE) was over 100 µg/mL, the IC50 [1] was over 100 µg/mL and the IC50 (KB) was 165 µM.

COc1cc(/C=C/COC(=O)/C=C/c2cc(OC)c(OC)c(OC)c2)cc(OC)c1OC showed an IC50 (PC-3) of 189 µM, an IC50 (HeLa) of 43 µM and an IC50 (A549) of 180 µM. For the same compound, the IC50 (CNE) was 50 µM, the IC50 [1] was over 100 µg/mL and the IC50 (KB) was 206 µM. The IC50 [2] was 110 µM.

Work on O=C(CCc1ccc(O)c(O)c1)OCCCc1ccccc1 yielded an IC50 (PC-3) of 189 µM, an IC50 (HeLa) of 171 µM and an IC50 (A549) of 138 µM. The IC50 (CNE) was 235 µM, the IC50 [1] was over 100 µg/mL and the IC50 (KB) was 125 µM. The IC50 [2] was 73 µM.

COCOc1ccc(/C=C/C(=O)OC/C=C/c2ccc(OC)cc2)cc1 gave an IC50 (PC-3) of 226 µM, an IC50 (HeLa) of 46 µM and an IC50 (A549) of over 100 µg/mL. For the same compound, the IC50 (CNE) was over 100 µg/mL, the IC50 [1] was over 100 µg/mL and the IC50 (KB) was over 100 µg/mL.

For COc1ccc(/C=C/COC(=O)/C=C/c2ccc(O)cc2)cc1, the IC50 (PC-3) was 88 µM, the IC50 (HeLa) was 95 µM and the IC50 (A549) was 72 µM. It also gave an IC50 (CNE) of 40 µM, an IC50 [1] of 193 µM and an IC50 (KB) of 143 µM.

Work on COc1ccc(CCCOC(=O)CCc2cc(OC)c(OC)c(OC)c2)cc1OC yielded an IC50 (PC-3) of 104 µM, an IC50 (HeLa) of over 100 µg/mL and an IC50 (A549) of over 100 µg/mL. It also gave an IC50 (CNE) of over 100 µg/mL, an IC50 [1] of over 100 µg/mL and an IC50 (KB) of 124 µM.

Compound COc1ccc(CCCOC(=O)CCc2ccc(O)cc2)cc1 has an IC50 (PC-3) of 283 µM, an IC50 (HeLa) of over 100 µg/mL and an IC50 (A549) of 186 µM. For the same compound, the IC50 (CNE) was 287 µM, the IC50 [1] was 108 µM and the IC50 (KB) was 820 µM.

Compound COCOc1ccc(/C=C/C(=O)OC/C=C/c2ccccc2)cc1OCOC has an IC50 (PC-3) of over 1000 µM, an IC50 (HeLa) of over 1000 µM and an IC50 (A549) of over 100 µg/mL. For the same compound, the IC50 (CNE) was over 100 µg/mL, the IC50 [1] was over 100 µg/mL and the IC50 (KB) was 202 µM.

Work on COc1ccc(/C=C/COC(=O)/C=C/c2ccc(OC)c(OC)c2)cc1OC yielded an IC50 (PC-3) of 92 µM, an IC50 (HeLa) of 86.7 µM and an IC50 (A549) of 181 µM. The IC50 (CNE) was over 100 µg/mL, the IC50 [1] was 136 µM and the IC50 (KB) was 133 µM.

With COc1ccc(/C=C/C(=O)OC/C=C/c2ccc(OC)c(OC)c2)cc1 the IC50 (PC-3) was 181 µM, the IC50 (HeLa) was 167 µM and the IC50 (A549) was over 100 µg/mL. For the same compound, the IC50 (CNE) was over 100 µg/mL, the IC50 [1] was over 100 µg/mL and the IC50 (KB) was over 100 µg/mL.

In the case of C[C@H]1O[C@H](O[C@H]2[C@H](O)[C@@H](O)[C@@H](O[C@H]3[C@H](O)[C@@H](O)C(O)O[C@@H]3CO)O[C@@H]2CO)[C@H](O)[C@@H](O)[C@@H]1N[C@H]1C=C(CO)[C@@H](O)[C@H](O)[C@H]1O (stereo partly drawn) [ACARBOSE], the IC50 [2] is reported as 680 µM.
